Bioassay records: PubChem, several laboratories
Sampled rows, rich in hits. Any-hit rate of the full collection: about 6.6%.
HEK293 NFkB inh – inhibitors of the PMA/ionomycin-induced NF-kB reporter in HEK293 cells | HEK-293 NF-kB luciferase reporter, luminescence | inhibition, % at 3 µM | hit rate 0.21% among 62,000 | AID 465;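 active means inhibition above the mean of all tested compounds plus 3 SD, cut at about 40% in these data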;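 further: 0% = stimulated DMSO wells and 100% = 10 µM reference inhibitor 5653914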
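System: NF-kB luciferase reporter HEK-293 cells | Replication: Single test | Control set: DMSO vs reference inhibitor | Evaluation: % inhibition | Schedule: 1 h pretreatment, 16 h stimulation, 37 °C | Probe or stimulus: PMA with ionomycin | Compound dosing: One dose, 3 µM | Detection: Luciferase luminescence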
M1 antag – antagonists of rat M1 muscarinic receptor; P08482; CHO-M1 cells, Fluo-4 calcium, ACh EC80 antagonist mode; active compounds read low; B-score at 10 µM; hit rate 3.4% among 64,000; AID 628;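 active means calcium fluorescence response, raw or row-and-column corrected B-score, differing from the plate sample mean either way at a set confidence level, mostly lower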
Her2 expr inh – Her2 kinase expression inhibition; P04626; HER2 level % of control, % at 10 µM; hit rate 0.69% among 65,000; SKBR-3 HER2 protein level, AlphaScreen, 18-24 h; active compounds read low; AID 645;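 active means HER2 level under 5% of the carrier-only control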;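 further: 100% = DMSO carrier and 0% = 500 nM PU-H71 HSP90 inhibitor; lower value means stronger loss of Her2 protein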
BAP1 inh – inhibitors of human BAP1 deubiquitinase; recombinant BAP1, Ub-AMC hydrolysis fluorescence kinetic; active compounds read low; calls only at 20 µM; AID 436; hit rate 0.48% among 72,000;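 active means activity remaining at or below 50% of control, provided the compound also passes the data quality filters; inactive means the rest, including low values that fail the filters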;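 further: 100% = DMSO wells rate and 0% = substrate alone blank rate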
Target sequence (Q92560 whole entry, looked up): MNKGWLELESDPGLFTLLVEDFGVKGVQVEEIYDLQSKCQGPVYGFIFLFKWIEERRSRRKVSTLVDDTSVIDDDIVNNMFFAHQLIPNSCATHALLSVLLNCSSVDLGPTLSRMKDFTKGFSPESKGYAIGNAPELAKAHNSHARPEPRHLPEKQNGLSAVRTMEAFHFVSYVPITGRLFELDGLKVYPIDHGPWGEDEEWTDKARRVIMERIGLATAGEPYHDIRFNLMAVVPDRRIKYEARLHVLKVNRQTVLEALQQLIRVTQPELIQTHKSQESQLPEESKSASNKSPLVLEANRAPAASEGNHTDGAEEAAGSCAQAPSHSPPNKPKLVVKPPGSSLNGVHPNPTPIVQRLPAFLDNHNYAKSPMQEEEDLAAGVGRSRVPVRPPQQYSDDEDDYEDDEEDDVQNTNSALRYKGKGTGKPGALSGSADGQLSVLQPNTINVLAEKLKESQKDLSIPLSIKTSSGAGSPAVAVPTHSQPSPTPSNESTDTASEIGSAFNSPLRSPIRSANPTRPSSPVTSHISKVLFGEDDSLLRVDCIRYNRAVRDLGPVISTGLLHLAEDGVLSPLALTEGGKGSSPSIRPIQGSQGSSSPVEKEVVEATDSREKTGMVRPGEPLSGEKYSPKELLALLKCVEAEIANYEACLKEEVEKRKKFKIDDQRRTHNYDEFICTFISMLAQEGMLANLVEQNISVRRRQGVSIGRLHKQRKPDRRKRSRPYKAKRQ
JNK3 inh – blocks human JNK3 kinase activity; inhibition, % at 8 µM; purified JNK3 kinase activity, HTS; P53779; hit rate 0.61% among 60,000; AID 746; in the data active means inhibition above about 17%;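 further: 0% = DMSO and 100% = reference inhibitor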
M1 agonist – activates the M1 muscarinic receptor; CHO-M1 cells, Fluo-4 calcium fluorescence, agonist mode; active compounds read high; B-score at 10 µM; hit rate 3% among 64,000;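 active means fluorescence rise, raw or as B-score row- and column-corrected plate score, outside the 99.7% band of its plate's samples, either direction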
M1 antag confirm – confirmation of rat M1 muscarinic receptor antagonists | shares compounds with M1 antag | hit rate 43% among 1,700 | AID 677 | CHO-M1 cells, Fluo-4 calcium, ACh EC80 antagonism; active compounds read low | calcium response (max-min fluorescence) at 10 µM;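 active means calcium response below the same-plate mean of wells given acetylcholine alone at its 80%-effect dose, minus 3 SD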;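 further: raw fluorescence intensity difference in arbitrary instrument units and not normalized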
mGluR4 antag – acts on human mGluR4 in M1 antagonist selectivity test | fluorescence response (max-min) at 10 µM | CHO-mGluR4 calcium flux, Fluo-4 fluorescence, glutamate EC80; active compounds read low | hit rate 0.9% among 1,700 | shares compounds with M1 antag;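 active means fluorescence response below the plate's average for near-maximal glutamate wells, less 3 SD of those wells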;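 further: raw unnormalized fluorescence span taken in the window right after glutamate addition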
The depositor's hits bear a star; i = inactive; nt = not tested or not shown.

SMILES	HEK293 NFkB inh	M1 antag	Her2 expr inh	BAP1 inh	JNK3 inh	M1 agonist	M1 antag confirm	mGluR4 antag
CN1CCc2c(c3ccccc3n2Cc2ccccc2)C1	11	-3.9*	72	i	0	-0.61	231*	251
CC(C)c1cc([N+](=O)[O-])c2nc(NC(=O)C3CCCCC3)sc2c1	nt	nt	nt	i	nt	nt	nt	nt
COc1ccc(-c2cc(C(F)(F)F)n3ncc(C(=O)NCC4CCCO4)c3n2)cc1 (configuration not stated)	7	0.12	98	i	6	-0.93	nt	nt
CC(C)=CCCC(C)CN(C)CCc1ccccn1 (configuration not stated)	8	-3.1*	96	i	-4	0.72	569*	198
CCN(CC)Cc1cc(CC(C(N)=O)C(N)=O)ccc1OC	12	-2.5*	130	i	6	1.1	672	224
Cc1ccc(C(C(=O)NC2CCCC2)N2CCCCC2)cc1 (configuration not stated)	26	-3.5*	121	i	-3	0.85	468*	229
CC(C)Oc1ccc(C(=O)Nc2ccc(N3CCCC3)cc2)cc1	6	-2.1*	75	i	-8	-0.018	405*	249
CC1(C)C(=O)N(Cc2ccccc2)c2ccccc2N1C(=O)c1ccc(Br)cc1	nt	nt	nt	i	nt	nt	nt	nt
CCCCSc1nc2c(cc1C#N)CCC2	14	-0.1	90	i	7	0.57	nt	nt
COC(=O)c1ccc(NC(=O)C(C)Oc2ccc(Cl)cc2C)cc1 (configuration not stated)	nt	nt	nt	i	nt	nt	nt	nt
CCCCC(CCC(=O)Nc1ccccc1C(=O)OCC)C(=O)O (configuration not stated)	8	-4.3*	81	i	3	1.5	685	251
Cc1ccc2[nH]c(=O)c(-c3nc4cc(C)ccn4c3NCc3ccco3)cc2c1	9	-3.3*	91	i	-4	0.097	412	217
Clc1ccc(CSC2=NCCCN2)cc1Cl	27	-4*	-17*	i	-5	0.1	355*	213
CCOC(=O)c1c(-c2cccs2)csc1NC(=O)CN1CCOCC1	15	-1.3	83	i	15	0.72	nt	nt
CN(Cc1ccccc1)S(=O)(=O)c1ccc2c(c1)OCCO2	-2	-0.47	99	i	-4	0.063	nt	nt
CCCCn1c(Cc2ccccc2)n[nH]c1=S	7	-12*	90	i	1	-0.46	53*	263
CCCOc1ccc(-c2csc(NC(=O)c3ccc(S(=O)(=O)N4CCCCC4)cc3)n2)cc1	nt	nt	nt	i	nt	nt	nt	nt
O=C1c2ccccc2C(=O)N1CCOCCN1C(=O)c2ccccc2C1=O	8	-3.3*	83	i	9	0.45	687	242
CN(c1ccccc1)S(=O)(=O)c1ccc(C(=O)Nc2ccccc2-c2nc3ccccc3s2)cc1	nt	nt	nt	i	nt	nt	nt	nt
CCN(CC)CCOC(=O)c1c(C)oc2ccc(O)cc12	4	-3.3*	85	i	6	0.048	296*	258
O=C(C(Cc1ccccc1)N1C(=O)C2C3C=CC(C3)C2C1=O)N1CCCCCC1 (configuration not stated)	13	-0.16	114	i	-5	0.082	nt	nt
Cc1ccc(-c2nc(CSCC(=O)NCCN3CCN(Cc4ccccc4)CC3)c(C)o2)cc1	18	-5.3*	82	i	-1	0.019	423*	253
CCCC(=O)Nc1ccc2oc(-c3ccncc3)nc2c1	16	0.98	113	i	8	0.022	nt	nt
Cc1cc(C)n(CC2CC(=O)N(c3ccc(Cl)c(Cl)c3)C2=O)n1 (configuration not stated)	nt	-2.6*	73	i	7	-0.5	717	222
